# Laboratory results reported in paper PMC3266058 (Journal of Medicinal Chemistry, 2011).
# Like-named read-outs stand apart in the source and are kept apart here.
# Experiments:
# [1] = system: Jurkat cells; test: Antiproliferative MTT assay, Jurkat; format: cell-based; settings: Homo sapiens, 72 h, read-out: IC50 Jurkat
# Method in brief: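 Cells (8 × 10^3 per well in complete medium) settled 18 h at 37 °C, 5% CO2, then medium replaced with fresh medium holding test compound at a range of concentrations (10 mM DMSO stocks; final DMSO ≤0.25%) for 72 h at 37 °C. Viability read by MTT.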
# [2] = system: HT-29 xenograft; test: In vivo antitumor activity, HT-29 xenograft; design: species or system BALB/c-nu nude mice; settings: 100 mg/kg intraperitoneally, days 0, 2 and 4; end of observation period (day 24)
# Method in brief: (§1)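 Female BALB/c-nu nude mice, 4 weeks old (15−18 g), kept pathogen-free. HT-29 cells at 1 × 10^7 cells/mL in serum-free RPMI 1640 were injected (0.2 mL) subcutaneously in the back. At ~300 mm3, 18 mice were randomised to vehicle or treatment groups (six per group). Test compound was given in DMSO i.p. at 0.01 mL/g (100 mg/kg) on days 0, 2 and 4. Tumour size (caliper, V = LW²/2) and body weight were recorded at each time point. Results are mean ± SEM; two-sided Student's t test.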
# [3] = system: A549 cells; settings: read-out: IC50 A549 (Table 3); parental line; ref 13c; cited from earlier work
# [4] = system: A549-T12 cells; settings: ref 13c, cited from earlier work
# [5] = system: six human cancer cell lines (HeLa, A549, HL-60, Jurkat, MCF-7, HT-29); test: Antiproliferative activity over the panel of six human cancer cell lines; format: cell-based; settings: all cell lines
# [6] = system: HeLa cells; test: Flow cytometric cell cycle analysis; format: cell-based, human; settings: 24 h
# Method in brief: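 Exponentially growing HeLa cells (5 × 10^5), grown in DMEM with 10% FBS and penicillin/streptomycin, were exposed to 15–250 nM test compound for 24 h, with DMSO ≤0.25%. Cells were fixed in ice-cold 70% ethanol, treated with lysis buffer containing RNase A and 0.1% Triton X-100, and stained with propidium iodide. DNA content was measured by flow cytometry. Results are mean ± SEM of three independent experiments.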
# [7] = system: HeLa cells; test: Mitochondrial membrane potential; format: cell-based, human; settings: JC-1, 24 or 48 h
# Method in brief: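 HeLa cells in DMEM with 10% FBS were incubated 24 or 48 h with test compound (final DMSO ≤0.25%), then stained with the cationic dye JC-1 and analysed by flow cytometry. Polarized mitochondria give red aggregate emission (590 nm); depolarized ones give monomer emission (530 nm). Data are mean ± SEM of three independent experiments.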
# [8] = system: HeLa cells; test: Mitochondrial ROS production; format: cell-based, human; settings: HE and H2-DCFDA, 24 or 48 h, vs control cells
# Method in brief: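 HeLa cells were cultured in DMEM with 10% FBS and antibiotics and exposed to test compound for 24 or 48 h, with final DMSO ≤0.25%. Cells were then stained with hydroethidine or H2-DCFDA, and ROS were measured by flow cytometry. Data are mean ± SEM of three independent experiments.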
# [9] = system: HeLa cells; test: Annexin-V/PI apoptosis assay; format: cell-based, human; settings: 24 or 48 h, vs control
# Method in brief: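 HeLa cells grown in DMEM with 10% FBS, penicillin G and streptomycin, then exposed to test compound (10 mM DMSO stocks; final DMSO ≤0.25%). Phosphatidylserine exposure was read by flow cytometry after annexin-V-FITC labelling per kit instructions, with simultaneous PI staining. Excitation was 488 nm, with emission filters at 525 nm (FITC) and 585 nm (PI).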
# [10] = system: LoVo^Doxo cells; settings: ref 13c, cited from earlier work
# [11] = system: LoVo cells; settings: read-out: IC50 LoVo; parental line; ref 13c; cited from earlier work
# [12] = system: HeLa cells; test: Antiproliferative MTT assay, HeLa; format: cell-based; settings: Homo sapiens, 72 h, read-out: IC50 HeLa
# [13] = system: HL-60 cells; test: Antiproliferative MTT assay, HL-60; format: cell-based; settings: Homo sapiens, HL-60, 72 h, read-out: IC50 HL-60
# [14] = system: MCF-7 cells; test: Antiproliferative MTT assay, MCF-7; format: cell-based; settings: Homo sapiens, MCF7, 72 h, read-out: IC50 MCF-7
# [15] = system: A549 cells; test: Antiproliferative MTT assay, A549; format: cell-based; settings: Homo sapiens, A549, 72 h, read-out: IC50 A549
# [16] = biological target: bovine brain tubulin (Bos taurus, UniProt P81947+Q6B856); test: Inhibition of tubulin polymerization; format: biochemical; settings: tubulin assembly assay
# [17] = system: caspase-9; test: Western blot, caspase-9 in HeLa cells; format: cell-based, human; settings: 24 or 48 h
# Method in brief: (§2)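 HeLa cells were treated with test compound (DMSO ≤0.25%) for the indicated times, then washed twice in ice-cold PBS. They were lysed on ice for 30 min and spun at 15000g, 4 °C, 10 min; protein was measured by BCA. 20 μg was run on 7.5–15% SDS-PAGE and transferred to PVDF. Membranes were blocked overnight at 4 °C, then probed 2 h at room temperature with primary antibodies (total caspase-3, cleaved caspase-9, cyclin B, Bcl-2, Bax, XIAP). Peroxidase secondary was applied for 60 min, with ECL detection and β-actin reprobe as the loading control.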
# [18] = system: XIAP; test: Western blot, XIAP in HeLa cells; format: cell-based, human; settings: 24 or 48 h
# Method in brief: as §2
# [19] = system: Bcl-2; test: Western blot, Bcl-2 in HeLa cells; format: cell-based, human; settings: after 48 h
# Method in brief: as §2
# [20] = system: Bax; test: Western blot, Bax in HeLa cells; format: cell-based, human
# Method in brief: as §2
# [21] = system: caspase-3; test: Western blot, caspase-3 in HeLa cells; format: cell-based, human; settings: 24 or 48 h
# Method in brief: as §2
# [22] = Body weight of treated xenograft mice; format: in vivo, BALB/c-nu nude mice; settings: 100 mg/kg intraperitoneally, 3 doses; whole treatment period
# Method in brief: as §1
# [23] = system: cyclin B1; test: Western blot, cyclin B1 in HeLa cells; format: cell-based, human; settings: 24 and 48 h
# Method in brief: as §2
# [24] = system: colon 26 murine tumor cell line; settings: read-out: cytotoxicity IC50, colon 26; ref 9a; cited from earlier work
# [25] = system: CEM cells; settings: read-out: IC50 CEM; parental line; ref 13c; cited from earlier work
# [26] = system: CEM^Vbl100 cells; settings: ref 13c, cited from earlier work
# [27] = ratio of IC50 in resistant and nonresistant cell lines
# Chain of bovine brain tubulin (P81947 whole entry): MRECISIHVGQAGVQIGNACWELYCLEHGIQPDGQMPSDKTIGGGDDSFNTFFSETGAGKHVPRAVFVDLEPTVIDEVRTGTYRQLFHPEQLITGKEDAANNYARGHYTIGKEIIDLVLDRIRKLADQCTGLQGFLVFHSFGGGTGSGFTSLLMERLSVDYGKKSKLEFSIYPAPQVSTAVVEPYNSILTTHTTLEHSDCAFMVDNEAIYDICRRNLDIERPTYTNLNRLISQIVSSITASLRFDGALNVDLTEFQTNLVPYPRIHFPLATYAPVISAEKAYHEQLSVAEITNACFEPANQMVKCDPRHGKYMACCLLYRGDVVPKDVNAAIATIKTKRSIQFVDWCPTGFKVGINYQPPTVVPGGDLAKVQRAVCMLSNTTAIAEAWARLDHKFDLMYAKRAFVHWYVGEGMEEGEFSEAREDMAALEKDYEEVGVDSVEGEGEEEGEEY
# Chain of bovine brain tubulin (Q6B856 whole entry): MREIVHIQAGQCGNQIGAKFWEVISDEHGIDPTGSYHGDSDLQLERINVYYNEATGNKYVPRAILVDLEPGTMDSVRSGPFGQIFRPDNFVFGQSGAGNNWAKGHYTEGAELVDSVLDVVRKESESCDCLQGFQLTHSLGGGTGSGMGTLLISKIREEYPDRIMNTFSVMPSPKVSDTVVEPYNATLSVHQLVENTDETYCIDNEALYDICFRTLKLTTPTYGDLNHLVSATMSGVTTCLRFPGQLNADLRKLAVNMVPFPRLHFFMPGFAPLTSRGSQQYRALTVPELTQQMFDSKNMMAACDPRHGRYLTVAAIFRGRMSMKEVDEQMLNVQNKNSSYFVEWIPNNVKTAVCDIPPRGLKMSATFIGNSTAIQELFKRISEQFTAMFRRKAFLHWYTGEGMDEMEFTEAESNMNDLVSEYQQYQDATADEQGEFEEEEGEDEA
smiles,measurement,setting,value
"COc1ccc(/C=C\c2cc(OC)c(OC)c(OC)c2)cc1O [compound 1, combretastatin A-4]",IC50,[1],0.005 ± 0.0006 µM
same,reduction in tumor growth vs vehicle,[2],43.7%
CC(=O)O[C@H]1C(=O)[C@@]2(C)[C@H]([C@H](OC(=O)c3ccccc3)[C@]3(O)C[C@H](OC(=O)[C@H](O)[C@@H](NC(=O)c4ccccc4)c4ccccc4)C(C)=C1C3(C)C)[C@]1(OC(C)=O)CO[C@@H]1C[C@@H]2O [paclitaxel],IC50,[3],0.0072 ± 0.0001 µM
same,resistance ratio A549-T12/A549,[4]; [27],10.4
same,IC50,"[4]; read-out: IC50 A549-T12, paclitaxel resistant line",0.0752 ± 0.0125 µM
"CCCCOc1ccc(-c2nnnn2-c2cc(OC)c(OC)c(OC)c2)cc1 [4o, 5-(4-Butoxyphenyl)-1-(3,4,5-trimethoxyphenyl)-1H-tetrazole]",antiproliferative activity,[5],inactive
"CCCCCOc1ccc(-c2nnnn2-c2cc(OC)c(OC)c(OC)c2)cc1 [4p, 1-(3,4,5-Trimethoxyphenyl)-5-(4-(pentyloxy)phenyl)-1H-tetrazole]",antiproliferative activity,[5],inactive
"CCOc1ccc(-n2nnnc2-c2cc(OC)c(OC)c(OC)c2)cc1 [5b, 5-(3,4,5-Trimethoxyphenyl)-1-(4-ethoxyphenyl)-1H-tetrazole]",lowest concentration with a rise in G2/M cells,[6],30 nM
same,cells with depolarized mitochondria,[7],induced a time and concentration-dependent increase in the proportion of cells with depolarized mitochondria
same,ROS production,[8],induced the production of significant amounts of ROS
same,annexin-V positive cells,[9],induced an accumulation of annexin-V positive cells
COc1cccc2c1C(=O)c1c(O)c3c(c(O)c1C2=O)C[C@@](O)(C(=O)CO)C[C@@H]3O[C@H]1C[C@H](N)[C@H](O)[C@H](C)O1 [doxorubicin],resistance ratio LoVoDoxo/LoVo,[10]; [27],109.6
same,IC50,"[10]; read-out: IC50 LoVoDoxo, doxorubicin resistant line",13.2 ± 0.21 µM
same,IC50,[11],0.12 ± 0.03 µM
CCOc1ccc(-c2ncnn2-c2cc(OC)c(OC)c(OC)c2)cc1 [3a],IC50,[12],0.015 ± 0.004 µM
same,IC50,[1],0.005 ± 0.0002 µM
same,IC50,[13],0.02 ± 0.003 µM
same,IC50,[14],0.05 ± 0.009 µM
same,IC50,[15],0.1 ± 0.02 µM
"CCOc1ccc(-c2nnnn2-c2cc(OC)c(OC)c(OC)c2)cc1 [4l, 1-(3,4,5-Trimethoxyphenyl)-5-(4-ethoxyphenyl)-1H-tetrazole]",lowest concentration with a rise in G2/M cells,[6],30 nM
same,fold more potent than 5b in tubulin assembly,[16],2 fold
same,caspase-9 activation,[17],induced activation of caspase-9
same,XIAP expression,[18],strongly reduced
same,Bcl-2 expression,[19],only slightly affected
same,cells with depolarized mitochondria,[7],induced a time and concentration-dependent increase in the proportion of cells with depolarized mitochondria
same,ROS production,[8],induced the production of significant amounts of ROS
same,Bax expression,[20],no effect
same,caspase-3 activation,[21],activation of caspase-3
same,body weight change of treated animals,[22],no significant weight changes
same,cyclin B1 expression,[23],marked increase in cyclin B1 expression
same,annexin-V positive cells,[9],induced an accumulation of annexin-V positive cells
"COc1ccc(-c2nnnn2-c2cc(OC)c(OC)c(OC)c2)cc1N [1-(3,4,5-trimethoxyphenyl)-5-(4-methoxy,3-aminophenyl)-1H-tetrazole]",IC50,[24],0.0072 µM
CC[C@]1(O)C[C@@H]2CN(CCc3c([nH]c4ccccc34)[C@@](C(=O)OC)(c3cc4c(cc3OC)N(C)[C@H]3[C@@](O)(C(=O)OC)[C@H](OC(C)=O)[C@]5(CC)C=CCN6CC[C@]43[C@@H]65)C2)C1 [vinblastine],IC50,[25],0.0041 ± 0.0002 µM
same,resistance ratio CEMVbl100/CEM,[26]; [27],56.1
same,IC50,"[26]; read-out: IC50 CEMVbl100, vinblastine resistant line",0.23 ± 0.032 µM
